Source: PMC6957770 (Biochemical Journal, 2020)
Values joined by “and” are separate entries in the source; they are usually repeats but may differ in a detail not shown here. Identical values can stand only once. “Also recorded” adds a separate entry of the source. Like-named read-outs stand apart in the source and are kept apart here.

How the values were obtained:
[1] = biological target: T1, Full-length PilB (CtPilB) (Chloracidobacterium thermophilum, UniProt G2LDI3); assay: ITC ligand binding to full-length PilB with or without effector; settings: for N, number of ligand binding sites per protein: per PilB hexamer
T1 sequence (G2LDI3 1-614): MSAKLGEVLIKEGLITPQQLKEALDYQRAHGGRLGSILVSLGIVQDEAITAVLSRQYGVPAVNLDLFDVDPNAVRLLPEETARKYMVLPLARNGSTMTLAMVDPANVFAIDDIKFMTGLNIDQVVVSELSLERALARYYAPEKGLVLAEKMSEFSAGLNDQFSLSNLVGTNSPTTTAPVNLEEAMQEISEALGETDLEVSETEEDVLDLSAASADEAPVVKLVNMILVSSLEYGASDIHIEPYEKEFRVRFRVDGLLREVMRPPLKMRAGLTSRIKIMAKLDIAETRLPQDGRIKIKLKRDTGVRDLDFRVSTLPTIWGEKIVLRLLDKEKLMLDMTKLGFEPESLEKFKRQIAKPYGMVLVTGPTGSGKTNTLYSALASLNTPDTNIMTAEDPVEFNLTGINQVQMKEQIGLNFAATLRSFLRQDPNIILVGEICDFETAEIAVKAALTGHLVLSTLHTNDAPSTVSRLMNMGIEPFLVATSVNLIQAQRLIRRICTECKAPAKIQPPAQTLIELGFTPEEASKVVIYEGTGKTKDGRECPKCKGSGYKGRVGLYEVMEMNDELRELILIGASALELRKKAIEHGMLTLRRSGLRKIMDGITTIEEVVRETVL
In short: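 ITC at 25 °C using full-length hexameric PilB (expressed in E. coli XL1-Blue; Ni-NTA/SEC) dialysed into activity buffer. cdG runs: 5.3 μM protein, 0.5 mM cdG, one 0.4 μl then 29 × 1 μl injections, 150 s apart. ATPγS/ADP runs: 15 μM protein, 1 mM titrant, one 0.4 μl then 39 × 1 μl injections, 120 s apart. Optional effector pre-incubation: 15 min on ice (cdG 100 μM; ATPγS/ADP 50 μM). Buffer-only heats subtracted; single-site fit.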

PilBΔN = biological target: T2, PilBΔN (Chloracidobacterium thermophilum, UniProt G2LDI3); assay: ITC ligand binding to PilBΔN; settings: for ΔG / ΔH / N, number of ligand binding sites per protein: ITC; for ΔG / ΔH: 25 °C; for N, number of ligand binding sites per protein: per PilBΔN hexamer
T2 sequence (G2LDI3 140-614): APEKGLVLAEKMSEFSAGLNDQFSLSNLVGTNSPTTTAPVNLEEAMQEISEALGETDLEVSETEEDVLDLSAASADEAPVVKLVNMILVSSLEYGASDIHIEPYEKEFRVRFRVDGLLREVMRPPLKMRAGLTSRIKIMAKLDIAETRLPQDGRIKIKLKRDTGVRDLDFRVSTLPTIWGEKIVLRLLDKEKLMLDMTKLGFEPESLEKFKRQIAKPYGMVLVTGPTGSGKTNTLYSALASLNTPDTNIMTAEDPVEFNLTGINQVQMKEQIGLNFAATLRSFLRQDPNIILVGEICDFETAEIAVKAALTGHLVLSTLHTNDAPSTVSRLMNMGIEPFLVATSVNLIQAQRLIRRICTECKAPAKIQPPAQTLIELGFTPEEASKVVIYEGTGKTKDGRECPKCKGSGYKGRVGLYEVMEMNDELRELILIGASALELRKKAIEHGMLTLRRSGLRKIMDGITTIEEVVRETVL

PilBN = biological target: T3, PilBN (Chloracidobacterium thermophilum, UniProt G2LDI3); assay: ITC ligand binding to PilBN; settings: for binding detected by ITC: 30 μM PilBN, Supplementary Figure S4A,B
T3 sequence (G2LDI3 1-146): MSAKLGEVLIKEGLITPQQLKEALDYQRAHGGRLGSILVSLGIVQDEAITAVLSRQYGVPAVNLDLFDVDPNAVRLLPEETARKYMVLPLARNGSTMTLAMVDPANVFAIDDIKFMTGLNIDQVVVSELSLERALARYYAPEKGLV
In short: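 ITC at 25 °C, 300 rpm stirring. His-tagged PilBN (expressed in E. coli BL21(DE3)) was purified by Ni-NTA and size exclusion, dialysed into activity buffer, and set at 30 μM final in the cell. Syringe held 0.5 mM cdG, given as one 0.4 μl and 29 × 1 μl injections 150 s apart. Buffer-only heats were subtracted. Fit used a single-set-of-identical-sites model; ≥3 independent runs.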

VcMshE = settings: in vitro; cited from earlier work
[2] = system: full-length CtPilB ATPase; assay: Malachite green-based ATPase assay of full-length CtPilB in the presence of cdG; format: biochemical, Chloracidobacterium thermophilum
In short: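 Full-length PilB (75 nM) ATPase was read by malachite green phosphate endpoint after 15 min at 54 °C in activity buffer, with cdG at 0, 2 or 200 μM. Kinetic runs used 0.5 and 1.0 mM ATP with or without cdG. No-protein ATP blanks served as controls.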

[3] = biological target: PilBΔN (truncated CtPilB without the first 139 residues) (Chloracidobacterium thermophilum); assay: SEC

Row | Molecule | ΔG ([1]; ITC, 25 °C, no effector) | ΔH ([1]; ITC, 25 °C, no effector) | N, number of ligand binding sites per protein ([1]; ITC, no effector) | ΔG ([1]; effector cdG 100 μM) | ΔH ([1]; effector cdG 100 μM) | N, number of ligand binding sites per protein ([1]; effector cdG 100 μM) | ΔG (PilBΔN; no effector) | ΔH (PilBΔN; no effector) | N, number of ligand binding sites per protein (PilBΔN; no effector) | binding detected by ITC (PilBN) | also measured
1 | Nc1ncnc2c1ncn2[C@@H]1O[C@H](COP(=O)(O)OP(=O)(O)O)[C@@H](O)[C@H]1O [ADP] | -7.3 kcal/mol | -15.4 kcal/mol and -15.4 ± 1.0 kcal/mol | 2.20±0.02 | -6.9 kcal/mol | -46.2 kcal/mol and -46.2 ± 1.6 kcal/mol | 1.79±0.06 | -7.0 kcal/mol | -16.2 kcal/mol and -16.2 ± 0.4 kcal/mol | 2.20±0.03 | no detectable binding; also recorded: without detectable binding | Kd ([1]; read-out: apparent dissociation constant KD, ITC, 25 °C, no effector, 15 μM PilB): 4.3 ± 1 µM
2 | Nc1ncnc2c1ncn2[C@@H]1O[C@H](COP(=O)(O)OP(=O)(O)OP(=O)(O)O)[C@@H](O)[C@H]1O [ATP] |  |  |  |  |  |  |  |  |  |  | N, stoichiometry per PilB hexamer ([1]; ITC with ATP, hydrolysis interferes): 2
3 | Nc1ncnc2c1ncn2[C@@H]1O[C@H](CO[P@](=O)(O)O[P@](=O)(O)O[P@@](=O)(O)S)[C@@H](O)[C@H]1O [ATPγS] | -7.4 kcal/mol | -10.3 ± 0.3 kcal/mol | 2.8 and 2.8±0.06 | -7.4 kcal/mol | -10.3 ± 0.3 kcal/mol | 2.91±0.04 | -7.2 kcal/mol | -11.5 kcal/mol and -11.5 ± 0.6 kcal/mol | 2.42±0.07 | no detectable binding; also recorded: without detectable binding | Kd ([1]; apparent dissociation constant KD, ITC, 25 °C, no effector, 15 μM PilB): 3.8 ± 0.5 µM; Kd (PilBΔN): 5.2 ± 0.7 µM; KD for PilBΔN higher than KD for full-length PilB (PilBΔN; PilBΔN versus full-length PilB, no effector): ~40%
4 | Nc1nc2c(ncn2[C@@H]2O[C@@H]3COP(=O)(O)O[C@H]4[C@@H](O)[C@H](n5cnc6c(=O)[nH]c(N)nc65)O[C@@H]4COP(=O)(O)O[C@H]3[C@H]2O)c(=O)[nH]1 [cdG, cyclic-di-GMP] |  | -14.5 kcal/mol and -14.5 ± 0.13 kcal/mol | 5.83±0.01 |  |  |  |  |  |  |  | effect of cdG on ATPase activity (VcMshE): only to a very limited extent; Kd ([1]; apparent dissociation constant KD, ITC, 25 °C, no effector, 5.3 μM PilB): 0.053 ± 0.01 µM; ΔG ([1]; effector ADP 50 μM): -10.6 kcal/mol; ΔH ([1]; effector ADP 50 μM): -12.0 ± 0.09 kcal/mol; N, number of ligand binding sites per protein ([1]; effector ADP 50 μM): 5.94±0.09; ΔH ([1]; effector ATPγS 50 μM): -14.0 ± 0.3 kcal/mol; N, number of ligand binding sites per protein ([1]; effector ATPγS 50 μM): 6.33±0.08; binding detected by ITC (PilBΔN; 5.3 μM PilBΔN, Supplementary Figure S4C): Nor was there any detectable binding; effect on ATPase activity, kinetic assay ([2]; cdG 0, 2 or 200 μM, ATP 0.5 and 1.0 mM, Supplementary Figure S5): not statistically significant; also recorded: did not affect; effect on ATPase activity, endpoint assay ([2]; cdG at 0, 2 and 200 μM, data not shown): no difference; Kd (PilBN): 107 ± 14 nM; ΔG (PilBN; ITC, 25 °C, no effector): -9.5 kcal/mol; ΔH (PilBN; ITC, 25 °C, no effector): -7.4 ± 0.5 kcal/mol; −TΔS (PilBN; ITC, 25 °C, no effector): -2.1 kcal/mol; N, number of ligand binding sites per protein (PilBN; ITC, no effector, PilBN monomer): 1.09±0.03
5 | PilBΔN (truncated CtPilB without the first 139 residues) (from UniProt A0ABV9NNI3 140-574) (domain or fragment) |  |  |  |  |  |  |  |  |  |  | stoichiometry N [3]: 6
